# Screening data as filed in PubChem BioAssay.
# Compounds with a hit are over-represented: about 5.8% of the library has one in this group of screens.
# IDH1 R132H inh: IDH1 R132H (human) inhibition; IDH1 R132H reductase, diaphorase/resazurin fluorescence, 60 min; inhibition, % at 10 µM; AID 624101; O75874; hit rate 0.18% among 70,000; in the data active = inhibition above about 34%;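 also: 0% = DMSO and 100% = no enzyme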
# T cruzi growth: T. cruzi proliferation inhibition. hit rate 5.9% among 77,000. AID 624255. T. cruzi beta-gal in NIH3T3, GalScreen luminescence, 90 h. inhibition, % at 8.34 µM;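 active = mean inhibition above about 93%, with at least 55% of replicates each passing it, limit read from the data, passing the limit was not always enough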
# Pf Dd2 inh: inhibitors of Plasmodium falciparum Dd2 growth | hit rate 2.3% among 94,000 | AID 1159554 | P. falciparum Dd2 growth, SYBR Green, 72 h; hits give low values | activity change, % at 10 µM; in the data active = activity change below about -80%
# GASC1 inh: blocks human GASC-1 (KDM4C) demethylase activity. Q9H3R0. hit rate 0.15% among 96,000. inhibition, % at 12.5 µM. GST-KDM4C 2-372, H3K9me3 peptide, LANCE TR-FRET;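 active = mean replicate inhibition above about 25%, with at least 55% of replicates also reaching it, limit read from the data, passing the limit was not always enough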
# Target sequence (Q9H3R0 2-372 limits assumed): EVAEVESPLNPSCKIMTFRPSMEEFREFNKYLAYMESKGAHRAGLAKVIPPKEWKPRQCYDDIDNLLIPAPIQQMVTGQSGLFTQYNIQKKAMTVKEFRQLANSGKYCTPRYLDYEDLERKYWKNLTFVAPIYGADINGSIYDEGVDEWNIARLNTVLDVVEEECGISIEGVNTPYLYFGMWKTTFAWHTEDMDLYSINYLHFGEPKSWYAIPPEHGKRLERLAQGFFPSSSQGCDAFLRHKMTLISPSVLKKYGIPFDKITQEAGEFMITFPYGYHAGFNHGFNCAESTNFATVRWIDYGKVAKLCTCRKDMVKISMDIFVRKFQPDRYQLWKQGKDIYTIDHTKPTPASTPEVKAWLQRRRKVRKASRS
#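 Material: GST-tagged GASC-1 (JMJD2C) catalytic fragment, aa 2-372 / Quantity: enzyme final amount 10 nM / Medium: HEPES buffer, pH 7.5, plus ascorbate / Doses: one test concentration per compound / Incubation: 30 min reaction, 60 min detection, RT / Measured by: LANCE TR-FRET / Read-out: inhibition from TR-FRET ratio decrease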
# * hit, by the source's call; · = no result shown.
SMILES,IDH1 R132H inh,T cruzi growth,Pf Dd2 inh,GASC1 inh
CC1(C)NC(=O)N(CCCOc2ccccc2CO)C1=O,0,·,·,·
CN(C)C(=O)[C@@H]1[C@@H](CO)[C@@H]2Cn3c(ccc(-c4cccc(F)c4)c3=O)[C@H]1N2CCc1ccccc1,·,16,4,0
C[C@@H]1CN([C@@H](C)CO)S(=O)(=O)c2ccc(-c3cccnc3)cc2O[C@@H]1CN(C)Cc1cccnc1,·,63,-3,0
C[C@H]1CN([C@@H](C)CO)C(=O)Cc2cc(NC(=O)CCCCCC(=O)Nc3ccccc3N)ccc2O[C@H]1CN(C)Cc1ccc(Oc2ccccc2)cc1,·,11,-85*,-2
C[C@H]1CN([C@@H](C)CO)C(=O)c2cc(NC(=O)Cc3cn(C)c4ccccc34)ccc2O[C@@H]1CN(C)S(=O)(=O)c1ccccc1,·,13,-84*,·
C[C@H]1CCCCO[C@H](CN(C)CC2CC2)[C@@H](C)CN([C@@H](C)CO)C(=O)c2cc(NC(=O)Nc3ccc4c(c3)OCO4)ccc2O1,·,33,-90*,0
COc1cccc(S(=O)(=O)N2CCCCN3[C@@H](CO)[C@@H](c4ccc(C#CC5CC5)cc4)[C@@H]3C2)c1,·,53,-67,-1
C[C@H](CO)N1C[C@H](C)[C@@H](CN(C)Cc2ccc(C(F)(F)F)cc2)Oc2ccc(NC(=O)Nc3ccccc3)cc2C1=O,·,51,-79,1
O=C(c1ccccn1)N1CC2(C1)[C@H](c1ccccc1)[C@H](CO)N2C(=O)C1CCC1,·,·,8,-2
CO[C@@H]1CN(C)C(=O)c2cc(NC(=O)c3nc4ccccc4s3)ccc2OC[C@@H](C)N(Cc2ccccc2)C[C@H]1C,0,·,-86*,-1
Cc1c(C(=O)N(C)C)sc2[nH]c(=O)n(-c3ccccc3C(F)(F)F)c(=O)c12,2,·,·,·
CCC(=O)N1CC2(C1)CN(Cc1cccc(F)c1)[C@@H](CO)c1c2c2ccc(OC)cc2n1C,·,·,-37,-1
COc1cccc(C#Cc2ccc([C@H]3[C@@H](C#N)N(C(=O)C4CCCC4)[C@@H]3CO)cc2)c1,·,·,-83*,-1
C[C@@H]1CCCCO[C@@H](CN(C)S(=O)(=O)c2ccc(F)cc2)[C@@H](C)CN([C@@H](C)CO)C(=O)c2cc(NC(=O)Nc3ccc(C(F)(F)F)cc3)ccc2O1,·,93,-79,-1
CCS(=O)(=O)N1CCC2(CC1)CN(S(=O)(=O)c1ccc(C)cc1)[C@@H](CO)c1[nH]c3cc(OC)ccc3c12,·,·,-90*,-4
C[C@H]1CCCCO[C@@H](CN(C)Cc2ccccc2)[C@@H](C)CN([C@@H](C)CO)C(=O)c2cc(NC(=O)Nc3ccc(F)cc3)ccc2O1,0,84,-86*,-3
COc1ccc(S(=O)(=O)N(C)C[C@@H]2Oc3c(NC(=O)CCCCCC(=O)Nc4ccccc4N)cccc3C(=O)N([C@@H](C)CO)C[C@H]2C)cc1,0,·,-83*,-1
CC(C)CC#Cc1ccc2c(c1)O[C@@H](CN(C)Cc1cccnc1)[C@@H](C)CN([C@H](C)CO)S2(=O)=O,10,65,·,-1
C[C@H]1CN([C@@H](C)CO)C(=O)c2cccc(NS(C)(=O)=O)c2O[C@@H]1CN(C)Cc1ccc(-c2ccccc2)cc1,·,55,-84*,0
COc1cccc(CN2CC3(CN(CC4CCOCC4)C3)c3c([nH]c4cc(OC)ccc34)[C@H]2CO)c1,·,·,-83*,-3
CCn1c(SCC(=O)Nc2ccccc2OC)nnc1-c1ccncc1,0,·,·,·
C[C@@H]1CN([C@H](C)CO)C(=O)Cc2cc(NC(=O)Cc3ccccc3)ccc2O[C@@H]1CN(C)Cc1ccc(C(=O)Nc2ccccc2N)cc1,0,·,-85*,0
N#Cc1ccc(-c2ccc3c(c2)[C@H]2[C@H](CCN2C(=O)C2CCCC2)[C@H](CO)N3)cc1,·,·,-86*,·
C/C=C/c1ccc2c(c1)O[C@H](CN(C)Cc1cncnc1)[C@@H](C)CN([C@H](C)CO)S2(=O)=O,0,·,14,0
COc1cccc(-c2ccc([C@H]3[C@H]4CN(S(=O)(=O)c5cccs5)CCCCN4[C@H]3CO)cc2)c1,·,75,10,-1
C[C@@H]1CN([C@H](C)CO)C(=O)c2cc(C#CCc3ccccc3)cnc2O[C@H]1CN(C)C(=O)C1CCCCC1,2,105,-83*,0
CCCC#Cc1cnc2c(c1)C(=O)N([C@H](C)CO)C[C@H](C)[C@@H](CN(C)Cc1cccnc1)O2,100*,-4,-24,64*
